Measured values of several laboratories.
Lines come from different studies, so protocols differ. pIC50: −log10 of the molar value.
Trpc6: Short transient receptor potential channel 6 (Trpc6, Mus musculus, UniProt Q61143)
CNR2: Cannabinoid receptor 2 (CNR2, Homo sapiens, UniProt P34972)
MMP2: 72 kDa type IV collagenase (MMP2, Homo sapiens, UniProt P08253)
ADRB2: Beta-2 adrenergic receptor (ADRB2, Homo sapiens, UniProt P07550)

| Structure (SMILES) | target | assay | conditions | pIC50 |
| --- | --- | --- | --- | --- |
| CC/C(=C(\c1ccccc1)c1ccc(OCCN(C)C)cc1)c1ccccc1 | Histone-lysine N-methyltransferase SETD7 (SETD7, Homo sapiens, UniProt Q8WTS6) | enzyme activity, inhibitor |  | < 3.48 |
| CN1CCN(c2ccc(Nc3ncc4cc(C#N)c(=O)n(C5CCCC5)c4n3)cc2)CC1 | Casein kinase I isoform alpha (CSNK1A1, Homo sapiens, UniProt P48729) | enzyme activity, inhibitor |  | < 5.00 |
| COc1cccc2sc(N(CCN(C)C)C(=O)c3ccc(Cl)s3)nc12 | Trpc6 | calcium signal, fluorescence |  | 3.86 |
| CCCC[C@H](NC(=O)[C@H](C)c1c(C)[nH]c2ccc(O)cc12)c1ncc(-c2cc3ccccc3nc2OC)[nH]1 | Polyamine deacetylase HDAC10 (HDAC10, Homo sapiens, UniProt Q969S8) | enzyme activity, inhibitor |  | 6.37 |
| COc1ccc2c3ccnc(C(F)(F)F)c3n(CCCCN)c2c1 | Serine/threonine-protein kinase haspin (HASPIN, Homo sapiens, UniProt Q8TF76) | enzyme activity, inhibitor, TR-FRET |  | 7.00 |
| Cc1cnc(-c2ccc(-c3ccc(NC(=O)Nc4c(F)cc(F)cc4F)cc3F)c3c2C(=O)NC3)[nH]1 | Epithelial discoidin domain-containing receptor 1 (DDR1, Homo sapiens, UniProt Q08345) | enzyme activity, inhibitor |  | 7.27 |
| CC(=O)N[C@H]1CC(=O)NCCCC[C@@H](C(=O)N[C@@H](CCCNC(=N)N)C(=O)c2nc3ccc(C(=O)N[C@H](C(N)=O)C(C)C)cc3s2)NC(=O)[C@H](CC(C)C)NC1=O | Serine protease hepsin (HPN, Homo sapiens, UniProt P05981) | enzyme activity, inhibitor, fluorescence | with preincubation | 8.27 |
| CC(C)=CCc1c(O)cc(O)c2c1O[C@H](c1ccc(O)cc1)CC2=O | Cytochrome P450 1B1 (CYP1B1, Homo sapiens, UniProt Q16678) | enzyme activity, inhibitor, fluorescence | 15 min, pH 7.4 | 6.39 |
| COc1ccc(/C=C2\SC(=Nc3nc4ccc(OC)cc4s3)NC2=O)cc1 | Aldo-keto reductase family 1 member B1 (Akr1b1, Rattus norvegicus, UniProt P07943) | enzyme activity, inhibitor, absorbance | pH 6.2 | 5.36 |
| Cc1c(C(=O)N[C@H]2CCCC[C@H]2N)nc(-c2ccc(Cl)cc2Cl)n1-c1ccc(OS(=O)(=O)CCC(F)(F)F)cc1 (racemic) | CNR2 | GTPγS binding, antagonist | cell membranes | 6.09 |
| CCNC(=O)c1nc(-c2ccc3[nH]c(-c4nc(C)no4)cc3c2)c(C)[nH]1 | MMP2 | enzyme activity, inhibitor |  | < 4.70 |
| CCCN(CCC)CCc1cccc2c1CC(=O)N2 | ADRB2 | ligand displacement, radioligand | cell membranes | 3.70 |
| Cc1noc(-c2cc3cc(-c4cc(C(=O)NCc5ccc(C(=O)O)cc5)nn4C)ccc3[nH]2)n1 | MMP2 | enzyme activity, inhibitor |  | < 4.70 |
| N=C(N)NCCCC(NC(=O)C(c1ccccc1)c1ccccc1)C(=O)NCc1ccc(O)cc1 (stereo not shown) | ADRB2 | ligand displacement, radioligand | cell membranes | 4.20 |
| Cc1noc(-c2cc3cc(-c4nc(C(N)=O)[nH]c4C)ccc3[nH]2)n1 | MMP2 | enzyme activity, inhibitor |  | < 4.70 |
| CC(C)(C)OC(=O)NCC#Cc1ccc2c(c1)C=C([N+](=O)[O-])C(C(F)(F)F)O2 (stereo not shown) | P2Y purinoceptor 6 (P2RY6, Homo sapiens, UniProt Q15077) | calcium signal, antagonist |  | ~6.00 |
| COc1ccc2nc(N(CCN(C)C)C(=O)c3ccc(Cl)s3)sc2c1 | Trpc6 | calcium signal, fluorescence |  | 4.21 |
| Cc1c(C(=O)NN2CCCCC2)nc(-c2ccc(Cl)cc2Cl)n1-c1ccc(OS(=O)(=O)CCC(C)(C)C)cc1 | CNR2 | GTPγS binding, antagonist | cell membranes | 5.87 |
| COc1c(OCC2CCCC2)cc2c(c1C=O)CC(O)OC2=O (stereo not shown) | Receptor-type tyrosine-protein phosphatase S (PTPRS, Homo sapiens, UniProt Q13332) | enzyme activity, inhibitor, absorbance |  | 6.15 to 6.22 |
